Measurements as given in ChEMBL document CHEMBL1909630, “Azaxanthene based selective glucocorticoid receptor modulators: design, synthesis, and pharmacological evaluation of (S)-4-(5-(1-((1,3,4-thiadiazol-2-yl)amino)-2-methyl-1-oxopropan-2-yl)-5H-chromeno[2,3-b]pyridin-2-yl)-2-fluoro-N,N-dimethylbenzamide (BMS-776532) and its methylene homologue …” (J Med Chem, 2011).

Assays:
Glucocorticoid receptor [1] = molecular target: T1, Glucocorticoid receptor (Homo sapiens, UniProt P04150); assay: Displacement of GS-red from glucocorticoid receptor by fluorescence polarization assay
T1 sequence (P04150 whole entry): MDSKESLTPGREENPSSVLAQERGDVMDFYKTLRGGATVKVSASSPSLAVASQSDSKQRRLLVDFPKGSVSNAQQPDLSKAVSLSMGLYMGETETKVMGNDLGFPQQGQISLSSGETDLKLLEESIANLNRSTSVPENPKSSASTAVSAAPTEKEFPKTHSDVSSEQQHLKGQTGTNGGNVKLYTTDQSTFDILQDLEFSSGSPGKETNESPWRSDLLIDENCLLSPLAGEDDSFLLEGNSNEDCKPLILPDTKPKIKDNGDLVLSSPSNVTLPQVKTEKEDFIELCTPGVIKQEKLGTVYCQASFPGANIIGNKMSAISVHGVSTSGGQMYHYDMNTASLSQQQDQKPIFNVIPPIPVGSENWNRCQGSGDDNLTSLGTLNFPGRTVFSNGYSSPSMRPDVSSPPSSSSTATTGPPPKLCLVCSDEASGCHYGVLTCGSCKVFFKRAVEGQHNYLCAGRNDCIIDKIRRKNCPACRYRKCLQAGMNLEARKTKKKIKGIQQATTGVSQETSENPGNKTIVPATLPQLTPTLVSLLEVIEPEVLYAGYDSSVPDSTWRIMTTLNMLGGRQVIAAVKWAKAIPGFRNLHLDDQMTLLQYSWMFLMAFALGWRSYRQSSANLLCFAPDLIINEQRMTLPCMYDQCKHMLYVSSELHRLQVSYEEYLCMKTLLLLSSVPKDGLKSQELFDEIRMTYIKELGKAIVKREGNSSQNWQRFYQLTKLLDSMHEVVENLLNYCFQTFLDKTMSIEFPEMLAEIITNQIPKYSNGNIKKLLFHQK

Progesterone receptor = molecular target: T2, Progesterone receptor (Homo sapiens, UniProt P06401); assay: Displacement of fluorescently labeled ligand from progesterone receptor by fluorescence polarization assay
T2 sequence (P06401 whole entry): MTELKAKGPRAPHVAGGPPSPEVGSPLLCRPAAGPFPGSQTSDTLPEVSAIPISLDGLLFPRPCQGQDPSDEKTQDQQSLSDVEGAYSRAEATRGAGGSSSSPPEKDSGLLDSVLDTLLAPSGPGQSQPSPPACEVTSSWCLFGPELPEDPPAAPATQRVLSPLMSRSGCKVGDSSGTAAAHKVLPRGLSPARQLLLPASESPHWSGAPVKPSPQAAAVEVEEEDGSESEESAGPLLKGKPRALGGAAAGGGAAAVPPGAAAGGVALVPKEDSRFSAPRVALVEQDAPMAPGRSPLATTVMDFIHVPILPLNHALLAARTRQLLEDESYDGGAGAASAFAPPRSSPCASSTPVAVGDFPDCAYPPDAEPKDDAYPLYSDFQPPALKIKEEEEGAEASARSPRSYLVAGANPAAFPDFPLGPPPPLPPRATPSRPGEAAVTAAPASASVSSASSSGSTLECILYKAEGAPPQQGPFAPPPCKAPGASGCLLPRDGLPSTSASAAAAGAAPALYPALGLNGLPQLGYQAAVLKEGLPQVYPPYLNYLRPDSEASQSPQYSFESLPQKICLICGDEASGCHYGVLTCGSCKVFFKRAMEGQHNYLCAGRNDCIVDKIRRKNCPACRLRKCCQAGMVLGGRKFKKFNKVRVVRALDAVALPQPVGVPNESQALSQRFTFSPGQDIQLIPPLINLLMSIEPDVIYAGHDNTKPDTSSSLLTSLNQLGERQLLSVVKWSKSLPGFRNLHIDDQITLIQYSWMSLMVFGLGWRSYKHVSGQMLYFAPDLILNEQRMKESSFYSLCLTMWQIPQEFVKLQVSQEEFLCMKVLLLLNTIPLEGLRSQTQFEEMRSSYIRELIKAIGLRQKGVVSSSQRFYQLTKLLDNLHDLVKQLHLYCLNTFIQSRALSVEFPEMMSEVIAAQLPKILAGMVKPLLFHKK

Estrogen receptor = molecular target: T3, Estrogen receptor (Homo sapiens, UniProt P03372); assay: Displacement of fluorescently labeled ligand from ERalpha receptor by fluorescence polarization assay
T3 sequence (P03372 whole entry): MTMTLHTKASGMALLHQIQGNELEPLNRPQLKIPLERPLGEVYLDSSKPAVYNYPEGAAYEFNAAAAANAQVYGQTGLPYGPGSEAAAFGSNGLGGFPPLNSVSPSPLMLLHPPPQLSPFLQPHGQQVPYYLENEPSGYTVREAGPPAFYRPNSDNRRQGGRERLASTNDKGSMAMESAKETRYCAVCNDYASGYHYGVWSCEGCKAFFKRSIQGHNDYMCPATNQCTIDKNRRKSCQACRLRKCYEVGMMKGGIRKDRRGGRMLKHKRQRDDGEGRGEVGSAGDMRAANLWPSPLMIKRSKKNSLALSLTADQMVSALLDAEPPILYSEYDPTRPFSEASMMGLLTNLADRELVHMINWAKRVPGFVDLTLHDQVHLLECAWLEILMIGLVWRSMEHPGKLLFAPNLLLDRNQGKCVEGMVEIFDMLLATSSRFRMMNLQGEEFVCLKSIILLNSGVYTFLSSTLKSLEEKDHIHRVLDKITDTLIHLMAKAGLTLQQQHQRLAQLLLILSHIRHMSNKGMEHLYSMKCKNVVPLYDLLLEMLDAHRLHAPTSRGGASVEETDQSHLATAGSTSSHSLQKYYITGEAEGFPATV
Method in brief: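 Binding was measured by fluorescence polarization competition between compound and a fluorescent ligand for full-length receptor or ligand-binding domain. Values are means of at least two experiments.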

[2] = molecular target: T4, Mineralocorticoid receptor (Homo sapiens, UniProt P08235); assay: Agonist activity at human mineralocorticoid receptor expressed in human A549 cells by fluorescence polarization assay; format: functional, cell-based
T4 sequence (P08235 whole entry): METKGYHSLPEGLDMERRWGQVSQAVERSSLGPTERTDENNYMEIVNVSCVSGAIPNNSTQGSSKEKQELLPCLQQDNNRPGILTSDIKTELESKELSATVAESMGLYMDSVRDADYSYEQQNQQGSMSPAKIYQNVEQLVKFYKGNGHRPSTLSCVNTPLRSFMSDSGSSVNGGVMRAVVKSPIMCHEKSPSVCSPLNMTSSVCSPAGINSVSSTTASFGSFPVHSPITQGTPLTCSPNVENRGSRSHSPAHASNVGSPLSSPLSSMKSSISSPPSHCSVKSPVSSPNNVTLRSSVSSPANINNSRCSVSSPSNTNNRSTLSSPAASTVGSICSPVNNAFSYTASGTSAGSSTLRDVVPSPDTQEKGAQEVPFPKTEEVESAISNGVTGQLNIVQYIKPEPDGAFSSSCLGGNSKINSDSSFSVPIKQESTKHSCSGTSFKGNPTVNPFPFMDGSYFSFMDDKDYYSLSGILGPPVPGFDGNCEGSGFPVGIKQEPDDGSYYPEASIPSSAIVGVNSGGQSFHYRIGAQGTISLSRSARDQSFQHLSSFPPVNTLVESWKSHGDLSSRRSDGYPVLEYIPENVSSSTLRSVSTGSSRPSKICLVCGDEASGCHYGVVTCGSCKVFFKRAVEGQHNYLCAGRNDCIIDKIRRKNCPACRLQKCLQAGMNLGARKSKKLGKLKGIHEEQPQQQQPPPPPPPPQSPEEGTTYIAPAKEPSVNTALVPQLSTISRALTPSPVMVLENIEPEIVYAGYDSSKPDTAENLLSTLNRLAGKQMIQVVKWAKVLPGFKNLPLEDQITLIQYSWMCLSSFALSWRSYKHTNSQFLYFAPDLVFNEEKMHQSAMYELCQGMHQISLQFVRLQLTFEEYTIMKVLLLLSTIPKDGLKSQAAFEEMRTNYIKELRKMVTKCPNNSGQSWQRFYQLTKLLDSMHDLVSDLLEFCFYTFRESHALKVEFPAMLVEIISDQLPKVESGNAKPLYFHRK

Glucocorticoid receptor [3] = molecular target: T1, Glucocorticoid receptor; assay: Transrepression activity at glucocorticoid receptor alpha in phorbol myristate acetate-stimulated human A549 cells assessed as inhibition of AP1 response element by luciferase reporter gene assay; format: cell-based
Glucocorticoid receptor [4] = molecular target: T1, Glucocorticoid receptor; assay: Transrepression activity at glucocorticoid receptor alpha in IL-1beta-stimulated human A549 cells assessed as inhibition of NFkappaB-dependent E-selectin transcription by luciferase reporter gene assay; format: cell-based
Glucocorticoid receptor [5] = molecular target: T1, Glucocorticoid receptor; assay: Transactivation activity at GR-alpha in human NP1 Hela cells assessed as induction of GAL4-DBD after 20 hrs by luciferase reporter gene assay; format: cell-based
Glucocorticoid receptor [6] = molecular target: T1, Glucocorticoid receptor; assay: Transactivation activity at glucocorticoid receptor alpha human 13D3/Huh7 cells assessed as induction of TAT activity after 4 hrs by spectrophotometry; format: cell-based, Huh-7
Glucocorticoid receptor [7] = molecular target: T1, Glucocorticoid receptor; assay: Transactivation activity at GR-alpha in human NP1 Hela cells assessed as inhibition of GAL4-DBD after 20 hrs by luciferase reporter gene assay; format: cell-based
Blood [8] = assay: Antiinflammatory activity in human whole blood assessed as inhibition of LPS-induced TNFalpha production after overnight incubation by ELISA; format: functional, tissue-based
Method in brief: (§1)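 Whole blood from two donors per experiment was collected into ACD-A. Compounds were added and the blood was incubated about 20 h at 37 °C under 5% CO2. Blood was then stimulated for 5 h with LPS (final 100 ng/mL, for TNFα) or IL-1β (final 10 ng/mL, for IL-8). Plasma TNFα or IL-8 was measured by ELISA. Efficacy was expressed as % of dexamethasone, and values are means of at least two experiments.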

Blood [9] = assay: Antiinflammatory activity in human whole blood assessed as inhibition of LPS-induced TNFalpha production after overnight incubation by ELISA relative to Dexamethasone; format: functional; method in brief: as §1
Blood [10] = assay: Antiinflammatory activity in human whole blood assessed as inhibition of TNF-alpha-induced IL-8 production after overnight incubation by ELISA; format: functional, tissue-based
Blood [11] = assay: Antiinflammatory activity in human whole blood assessed as inhibition of TNF-alpha-induced IL-8 production after overnight incubation by ELISA relative to dexamethasone; format: functional
Blood [12] = assay: Antiinflammatory activity in human whole blood assessed as inhibition of IL-1beta-induced IL-8 production after overnight incubation by ELISA; format: functional, tissue-based; method in brief: as §1
Blood [13] = assay: Antiinflammatory activity in human whole blood assessed as inhibition of IL-1beta-induced IL-8 production after overnight incubation by ELISA relative to Dexamethasone; format: functional; method in brief: as §1

Ki (Glucocorticoid receptor [1]) [nM] | Ki (Progesterone receptor) [nM] | Ki (Estrogen receptor) [µM] | EC50 [2] [µM] | EC50 (Glucocorticoid receptor [3]) [nM] | EC50 (Glucocorticoid receptor [4]) [nM] | EC50 (Glucocorticoid receptor [5]) [nM] | EC50 (Glucocorticoid receptor [6]) [nM] | EC50 (Glucocorticoid receptor [7]) [nM] | EC50 (Blood [8]) [nM] | EC50 (Blood [10]) [nM] | EC50 (Blood [12]) [nM] | SMILES | Imax (Blood [9]) [%] | Imax (Blood [11]) [%] | Imax (Blood [13]) [%]
1.74 | 1230 | > 75 | > 5 | 12.2 | 4.6 | 89 | 22.7 | 42.7 | – | – | – | CN(C)C(=O)c1ccc(-c2ccc3c(n2)Oc2ccccc2[C@@H]3C(C)(C)C(=O)Nc2nncs2)cc1 | – | – | –
3.08 | – | – | – | 50 | 33.8 | 165 | 329 | 130 | 932 | 2850 | 5250 | CC(C)(C(=O)Nc1nncs1)[C@H]1c2ccccc2Oc2nc(-c3ccc(C(=O)N4CCC(F)(F)C4)c(Cl)c3)ccc21 | 85 | 59 | 82
1.96 | – | – | – | 25 | 29.2 | 177 | 389 | 205 | 886 | 1300 | 238 | CC(C)(C(=O)Nc1nncs1)[C@H]1c2ccccc2Oc2nc(-c3ccc(C(=O)N4CCCC4)c(F)c3)ccc21 | 80 | 61 | 86
